≈ marks a conversion by molar mass, not a printed value.
Test system: HL-60
Assay: Cytotoxicity against human HL-60 cells after 72 hrs by MTT assay
Format: functional, cell-based
Conditions: HL-60, 72 h
How it was run: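 HL-60 human promyelocytic leukemia cells grown in RPMI 1640 with 10% FBS, L-glutamine and penicillin/streptomycin. Seeded at 3 × 10^4 cells/mL and preincubated 24 h at 37 °C in 5% CO2. Samples added in EtOH–H2O (1:1) at final 0.0001–50 µg/mL, with vehicle controls, for 72 h. MTT then 4 h, formazan dissolved in DMSO, read at 550 nm. IC50 taken from dose-response curves of samples giving >50% inhibition at 10 µg/mL.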

Row | SMILES | IC50
1 | C[C@@H]1O[C@@H](O[C@H]2[C@H](O[C@H]3CC[C@]4(C)[C@H]5CC=C6[C@@H]7CC(C)(C)CC[C@]7(C(=O)O)CC[C@@]6(C)[C@]5(C)CC[C@H]4C3(C)C)OC[C@H](O)[C@@H]2O)[C@H](O)[C@H](O[C@@H]2O[C@H](CO)[C@@H](O[C@@H]3O[C@H](CO)[C@@H](O)[C@H](O)[C@H]3O)[C@H](O)[C@H]2O)[C@H]1O | 2.6 µg/mL (≈ 2.45 µM)
2 | CC1(C)CC[C@]2(C(=O)O)CC[C@]3(C)C(=CC[C@@H]4[C@@]5(C)CC[C@H](O[C@@H]6OC[C@H](O[C@@H]7O[C@H](CO)[C@@H](O)[C@H](O)[C@H]7O)[C@H](O)[C@H]6O)[C@@](C)(CO)[C@@H]5CC[C@]43C)[C@@H]2C1 | > 10 µg/mL
3 | C[C@@H]1O[C@@H](O[C@H]2[C@H](O[C@H]3CC[C@]4(C)[C@H]5CC=C6[C@@H]7CC(C)(C)CC[C@]7(C(=O)O)CC[C@@]6(C)[C@]5(C)CC[C@H]4C3(C)C)OC[C@H](O)[C@@H]2O)[C@H](O)[C@H](O[C@@H]2O[C@H](CO)[C@@H](O)[C@H](O)[C@H]2O)[C@H]1O | 3.6 µg/mL (≈ 4.01 µM)
4 | C[C@@H]1O[C@@H](O[C@H]2[C@H](O[C@H]3CC[C@@]4(C)[C@@H](CC[C@]5(C)[C@@H]4CC=C4[C@@H]6CC(C)(C)CC[C@]6(C(=O)O)CC[C@]45C)[C@]3(C)CO)OC[C@H](O)[C@@H]2O)[C@H](O)[C@H](O[C@@H]2O[C@H](CO)[C@@H](O)[C@H](O)[C@H]2O)[C@H]1O | 7.8 µg/mL (≈ 8.54 µM)
5 | C[C@@H]1O[C@@H](O[C@H]2[C@H](O[C@H]3CC[C@]4(C)[C@H]5CC=C6[C@@H]7CC(C)(C)CC[C@]7(C(=O)O)CC[C@@]6(C)[C@]5(C)CC[C@H]4C3(C)C)OC[C@H](O)[C@@H]2O)[C@H](O)[C@H](O)[C@H]1O | 4.4 µg/mL (≈ 5.99 µM)
6 | COC(=O)[C@]12CCC(C)(C)C[C@H]1C1=CC[C@@H]3[C@@]4(C)CC[C@H](O[C@@H]5OC[C@H](O)[C@H](O)[C@H]5O[C@@H]5O[C@@H](C)[C@H](O)[C@@H](O[C@@H]6O[C@H](CO)[C@@H](O[C@@H]7O[C@H](CO)[C@@H](O)[C@H](O)[C@H]7O)[C@H](O)[C@H]6O)[C@H]5O)C(C)(C)[C@@H]4CC[C@@]3(C)[C@]1(C)CC2 | 7.8 µg/mL (≈ 7.27 µM)
7 | COC(=O)[C@]12CCC(C)(C)C[C@H]1C1=CC[C@@H]3[C@@]4(C)CC[C@H](O[C@@H]5OC[C@H](O)[C@H](O)[C@H]5O[C@@H]5O[C@@H](C)[C@H](O)[C@@H](O[C@@H]6O[C@H](CO)[C@@H](O)[C@H](O)[C@H]6O)[C@H]5O)[C@@](C)(CO)[C@@H]4CC[C@@]3(C)[C@]1(C)CC2 | 8 µg/mL (≈ 8.63 µM)
8 | C[C@@H]1O[C@@H](O[C@H]2[C@H](O[C@H]3CC[C@]4(C)[C@H]5CC=C6[C@@H]7CC(C)(C)CC[C@]7(C(=O)O)CC[C@@]6(C)[C@]5(C)CC[C@H]4C3(C)C)OC[C@H](O[C@@H]3O[C@H](CO)[C@@H](O)[C@H](O)[C@H]3O)[C@@H]2O)[C@H](O)[C@H](O[C@@H]2O[C@H](CO)[C@@H](O[C@@H]3O[C@H](CO)[C@@H](O)[C@H](O)[C@H]3O)[C@H](O)[C@H]2O)[C@H]1O | 2.7 µg/mL (≈ 2.21 µM)
9 | COc1cc([C@@H]2OC[C@@H]3[C@H]2CO[C@H]3c2ccc(O)c(OC)c2)ccc1O [(+)-PINORESINOL] | > 10 µg/mL
10 | C[C@@H]1O[C@@H](O[C@H]2[C@H](O[C@H]3CC[C@@]4(C)[C@@H](CC[C@]5(C)[C@@H]4CC=C4[C@@H]6CC(C)(C)CC[C@]6(C(=O)O)CC[C@]45C)[C@]3(C)CO)OC[C@H](O)[C@@H]2O)[C@H](O)[C@H](O)[C@H]1O [ALPHA-HEDERIN] | 7.1 µg/mL (≈ 9.45 µM)
11 | COc1cc([C@@H]2c3cc4c(c(O)c3C[C@H]3COC(=O)[C@@H]32)OCO4)cc(OC)c1OC [BETA-PELTATIN A] | 0.0052 µg/mL (≈ 0.0125 µM)
12 | COc1cc([C@@H]2c3cc4c(cc3[C@@H](O[C@@H]3O[C@@H]5CO[C@@H](C)O[C@H]5[C@H](O)[C@H]3O)[C@H]3COC(=O)[C@H]23)OCO4)cc(OC)c1O [ETOPOSIDE] | 0.3 µg/mL (≈ 0.51 µM)
13 | C[C@@H]1O[C@@H](O[C@H]2[C@H](O[C@H]3CC[C@]4(C)[C@H]5CC=C6[C@@H]7CC(C)(C)CC[C@]7(C(=O)O)CC[C@@]6(C)[C@]5(C)CC[C@H]4C3(C)C)OC[C@H](O[C@@H]3O[C@H](CO)[C@@H](O)[C@H](O)[C@H]3O)[C@@H]2O)[C@H](O)[C@H](O)[C@H]1O [HEDERACOLCHISIDE A1] | 2.3 µg/mL (≈ 2.56 µM)
14 | C[C@@H]1O[C@@H](O[C@H]2[C@H](O[C@H]3CC[C@@]4(C)[C@@H](CC[C@]5(C)[C@@H]4CC=C4[C@@H]6CC(C)(C)CC[C@]6(C(=O)O)CC[C@]45C)[C@]3(C)CO)OC[C@H](O[C@@H]3O[C@H](CO)[C@@H](O)[C@H](O)[C@H]3O)[C@@H]2O)[C@H](O)[C@H](O)[C@H]1O [HEDERACOLCHISIDE A] | 3.8 µg/mL (≈ 4.16 µM)
15 | CC1(C)CC[C@]2(C(=O)O)CC[C@]3(C)C(=CC[C@@H]4[C@@]5(C)CC[C@H](O)C(C)(C)[C@@H]5CC[C@]43C)[C@@H]2C1 [OLEANOLIC_ACID] | > 50 µg/mL

From ChEMBL document CHEMBL1144110, “Triterpene saponins and lignans from the roots of Pulsatilla chinensis and their cytotoxic activity against HL-60 cells” (J Nat Prod, 1999)
